Results published in ChEMBL document CHEMBL3856258, “Phosphonate-based irreversible inhibitors of human γ-glutamyl transpeptidase (GGT). GGsTop is a non-toxic and highly selective inhibitor with critical electrostatic interaction with an active-site residue Lys562 for enhanced inhibitory activity” (Bioorg Med Chem, 2016).

Legend:
Salmonella typhimurium [1] = assay: Genotoxicity in Salmonella typhimurium TA1535 assessed as number of revertant colonies per plate at 556 ug/plate after 20 mins in presence of S9 fraction by Ames test (reference value: 13); type: toxicity, organism-based; details: salmonella enterica subsp. enterica serovar typhimurium
[2] = Cytotoxicity against CHL cells assessed as growth rate at 528 ug/ml after 24 hrs in absence of S9 fraction by MTT assay relative to control; type: toxicity, cell-based, Cricetulus griseus; details: chinese hamster, read-out: Activity
[3] = Cytotoxicity against CHL cells assessed as growth rate at 1320 ug/ml preincubated for 6 hrs followed by 18 hrs incubation in fresh medium in presence of S9 fraction by MTT assay relative to control; type: toxicity, cell-based, Cricetulus griseus; details: chinese hamster, read-out: Activity
Escherichia coli = assay: Genotoxicity in Escherichia coli WP2uvrA assessed as number of revertant colonies per plate at 5000 ug/plate after 20 mins in absence of S9 fraction by Ames test (reference value: 24); type: toxicity; details: s9, 20 min
[4] = Cytotoxicity against CHL cells assessed as structural aberrations at 825 ug/ml after 24 hrs by Giemsa-staining-based microscopic analysis; type: toxicity, cell-based, Cricetulus griseus; details: chinese hamster
[5] = Cytotoxicity against CHL cells assessed as number of cells with numerical aberrations at 3300 ug/ml preincubated for 6 hrs followed by 18 hrs incubation in fresh medium in presence of S9 fraction by Giemsa staining-based microscopic analysis relative to control; type: toxicity, cell-based, Cricetulus griseus; details: chinese hamster
Salmonella typhimurium [6] = assay: Genotoxicity in Salmonella typhimurium TA100 assessed as number of revertant colonies per plate at 5000 ug/plate after 20 mins in presence of S9 fraction by Ames test (reference value: 142); type: toxicity, organism-based; details: salmonella enterica subsp. enterica serovar typhimurium
[7] = Cytotoxicity against CHL cells assessed as chromatid gap at 825 ug/ml preincubated for 6 hrs followed by 18 hrs incubation in fresh medium in absence of S9 fraction by Giemsa-staining-based microscopic analysis; type: toxicity, cell-based, Cricetulus griseus; details: chinese hamster
[8] = Cytotoxicity against human CCD-1059SK cells assessed as reduction in cell viability up to 1 mM after 24 hrs by neutral red method; type: toxicity, cell-based
Procedure, shortened: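 CCD-1059SK skin fibroblasts, passages 10–20, grown in DMEM with 10% FBS at 37 °C under 5% CO2. Pre-incubated 24 h after plating, then exposed 24 h to 0, 10, 100 or 1000 µM, diluted into medium from distilled water. Viability read by Neutral Red assay.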

Salmonella typhimurium [9] = assay: Genotoxicity in Salmonella typhimurium TA1537 assessed as number of revertant colonies per plate at 20.6 ug/plate after 20 mins in absence of S9 fraction by Ames test (reference value: 9); type: toxicity, organism-based; details: salmonella enterica subsp. enterica serovar typhimurium
[10] = Cytotoxicity against CHL cells assessed as growth rate at 2.16 ug/ml after 24 hrs in absence of S9 fraction by MTT assay relative to control; type: toxicity, cell-based, Cricetulus griseus; details: chinese hamster, read-out: Activity
[11] = Cytotoxicity against CHL cells assessed as structural aberrations at 3300 ug/ml preincubated for 6 hrs followed by 18 hrs incubation in fresh medium in absence of S9 fraction by Giemsa-staining-based microscopic analysis; type: toxicity, cell-based, Cricetulus griseus; details: chinese hamster
[12] = Cytotoxicity against CHL cells assessed as number of cells with numerical aberrations at 1650 ug/ml preincubated for 6 hrs followed by 18 hrs incubation in fresh medium in absence of S9 fraction by Giemsa-staining-based microscopic analysis relative to control; type: toxicity, cell-based, Cricetulus griseus; details: chinese hamster
[13] = Cytotoxicity against CHL cells assessed as growth rate at 5.41 ug/ml preincubated for 6 hrs followed by 18 hrs incubation in fresh medium in presence of S9 fraction by MTT assay relative to control; type: toxicity, cell-based, Cricetulus griseus; details: chinese hamster, read-out: Activity
[14] = Cytotoxicity against CHL cells assessed as structural aberrations at 3300 ug/ml preincubated for 6 hrs followed by 18 hrs incubation in fresh medium in presence of S9 fraction by Giemsa-staining-based microscopic analysis; type: toxicity, cell-based, Cricetulus griseus; details: chinese hamster
Salmonella typhimurium [15] = assay: Genotoxicity in Salmonella typhimurium TA100 assessed as number of revertant colonies per plate at 185 ug/plate after 20 mins in presence of S9 fraction by Ames test (reference value: 142); type: toxicity, organism-based; details: salmonella enterica subsp. enterica serovar typhimurium
Salmonella typhimurium [16] = assay: Genotoxicity in Salmonella typhimurium TA1535 assessed as number of revertant colonies per plate at 5000 ug/plate after 20 mins in absence of S9 fraction by Ames test (reference value: 15); type: toxicity, organism-based; details: salmonella enterica subsp. enterica serovar typhimurium
[17] = Cytotoxicity against CHL cells assessed as chromatid gap at 1650 ug/ml after 24 hrs by Giemsa-staining-based microscopic analysis; type: toxicity, cell-based, Cricetulus griseus; details: chinese hamster
[18] = Cytotoxicity against CHL cells assessed as structural aberrations at 1650 ug/ml preincubated for 6 hrs followed by 18 hrs incubation in fresh medium in presence of S9 fraction by Giemsa-staining-based microscopic analysis; type: toxicity, cell-based, Cricetulus griseus; details: chinese hamster
Salmonella typhimurium [19] = assay: Genotoxicity in Salmonella typhimurium TA100 assessed as number of revertant colonies per plate at 61.7 ug/plate after 20 mins in presence of S9 fraction by Ames test (reference value: 142); type: toxicity, organism-based; details: salmonella enterica subsp. enterica serovar typhimurium
Salmonella typhimurium [20] = assay: Genotoxicity in Salmonella typhimurium TA1535 assessed as number of revertant colonies per plate at 1667 ug/plate after 20 mins in presence of S9 fraction by Ames test (reference value: 13); type: toxicity, organism-based; details: salmonella enterica subsp. enterica serovar typhimurium
[21] = Cytotoxicity against CHL cells assessed as structural aberrations at 3300 ug/ml after 24 hrs by Giemsa-staining-based microscopic analysis; type: toxicity, cell-based, Cricetulus griseus; details: chinese hamster
Salmonella typhimurium [22] = assay: Genotoxicity in Salmonella typhimurium TA100 assessed as number of revertant colonies per plate at 20.6 ug/plate after 20 mins in presence of S9 fraction by Ames test (reference value: 142); type: toxicity, organism-based; details: salmonella enterica subsp. enterica serovar typhimurium
Salmonella typhimurium [23] = assay: Genotoxicity in Salmonella typhimurium TA1537 assessed as number of revertant colonies per plate at 61.7 ug/plate after 20 mins in absence of S9 fraction by Ames test (reference value: 9); type: toxicity, organism-based; details: salmonella enterica subsp. enterica serovar typhimurium
Salmonella typhimurium [24] = assay: Genotoxicity in Salmonella typhimurium TA100 assessed as number of revertant colonies per plate at 556 ug/plate after 20 mins in absence of S9 fraction by Ames test (reference value: 123); type: toxicity, organism-based; details: salmonella enterica subsp. enterica serovar typhimurium
Salmonella typhimurium [25] = assay: Genotoxicity in Salmonella typhimurium TA100 assessed as number of revertant colonies per plate at 185 ug/plate after 20 mins in absence of S9 fraction by Ames test (reference value: 123); type: toxicity, organism-based; details: salmonella enterica subsp. enterica serovar typhimurium
[26] = Cytotoxicity against CHL cells assessed as growth rate at 211 ug/ml after 24 hrs in absence of S9 fraction by MTT assay relative to control; type: toxicity, cell-based, Cricetulus griseus; details: chinese hamster, read-out: Activity
[27] = Cytotoxicity against CHL cells assessed as number of cells with numerical aberrations at 825 ug/ml preincubated for 6 hrs followed by 18 hrs incubation in fresh medium in absence of S9 fraction by Giemsa-staining-based microscopic analysis relative to control; type: toxicity, cell-based, Cricetulus griseus; details: chinese hamster
[28] = Cytotoxicity against CHL cells assessed as number of cells with numerical aberrations at 825 ug/ml preincubated for 6 hrs followed by 18 hrs incubation in fresh medium in presence of S9 fraction by Giemsa-staining-based microscopic analysis relative to control; type: toxicity, cell-based, Cricetulus griseus; details: chinese hamster
Salmonella typhimurium [29] = assay: Genotoxicity in Salmonella typhimurium TA100 assessed as number of revertant colonies per plate at 61.7 ug/plate after 20 mins in absence of S9 fraction by Ames test (reference value: 123); type: toxicity, organism-based; details: salmonella enterica subsp. enterica serovar typhimurium
Salmonella typhimurium [30] = assay: Genotoxicity in Salmonella typhimurium TA1535 assessed as number of revertant colonies per plate at 5000 ug/plate after 20 mins in presence of S9 fraction by Ames test (reference value: 13); type: toxicity, organism-based; details: salmonella enterica subsp. enterica serovar typhimurium

SMILES: COP(=O)(CCC(N)C(=O)O)Oc1cccc(CC(=O)O)c1 (stereo unspecified)
- Activity (Salmonella typhimurium [1]): 12
- viability at 24 h, 528 ug/ml [2]: 96%
- viability at 18 h, 1320 ug/ml [3]: 95.7%
- Activity (Escherichia coli): 29
- Activity [4]: 0%
- Activity [5]: 1%
- Activity (Salmonella typhimurium [6]): 125
- Activity [7]: 1%
- Activity [8]: Non-Toxic
- Activity (Salmonella typhimurium [9]): 9
- viability at 24 h, 2.16 ug/ml [10]: 98%
- Activity [11]: 1%
- Activity [12]: 0%
- viability at 18 h, 5.41 ug/ml [13]: 102%
- Activity [14]: 1%
- Activity (Salmonella typhimurium [15]): 147
- Activity (Salmonella typhimurium [16]): 13
- Activity [17]: 1%
- Activity [18]: 1%
- Activity (Salmonella typhimurium [19]): 133
- Activity (Salmonella typhimurium [20]): 8
- Activity [21]: 1%
- Activity (Salmonella typhimurium [22]): 139
- Activity (Salmonella typhimurium [23]): 12
- Activity (Salmonella typhimurium [24]): 118
- Activity (Salmonella typhimurium [25]): 128
- viability at 24 h, 211 ug/ml [26]: 98.2%
- Activity [27]: 0%
- Activity [28]: 1%
- Activity (Salmonella typhimurium [29]): 148
- Activity (Salmonella typhimurium [30]): 11
